# Bioassay records from PubChem.
# OX1R antag-1 – OX1R (HCRTR1) antagonists, primary screen, fluorescence, CHO/OX1R cells, Fluo-8 calcium, orexin A; 330,000 tested, 0.43% active; inhibition, % at 5 µM; Fluo-8 calcium fluorescence; AID 434989, 2010; Orexin/Hypocretin receptor type 1 (Homo sapiens), O43613;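 active = inhibition above its plate's threshold, mean inhibition of all tested compounds on the plate plus 3 SD, cut at about 37% in these data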;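 also: 0% = orexin A challenge wells and 100% = SB-334867-A antagonist wells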
# TAAR1 ag – human TAAR1 agonists, primary screen, Fluo-8 calcium fluorescence, CHO RD-HGA16 cells; 360,000 tested, 0.99% active; activation, % at 3 µM; vehicle wells 0%, saturating PEA agonist 100%; AID 624467, 2012; Trace amine-associated receptor 1 (Homo sapiens), Q96RJ0;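 active = activation above the mean activation of all test compounds in the run plus 3 SD, cut at about 38% in these data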
# Target sequence (Q96RJ0 whole entry, looked up): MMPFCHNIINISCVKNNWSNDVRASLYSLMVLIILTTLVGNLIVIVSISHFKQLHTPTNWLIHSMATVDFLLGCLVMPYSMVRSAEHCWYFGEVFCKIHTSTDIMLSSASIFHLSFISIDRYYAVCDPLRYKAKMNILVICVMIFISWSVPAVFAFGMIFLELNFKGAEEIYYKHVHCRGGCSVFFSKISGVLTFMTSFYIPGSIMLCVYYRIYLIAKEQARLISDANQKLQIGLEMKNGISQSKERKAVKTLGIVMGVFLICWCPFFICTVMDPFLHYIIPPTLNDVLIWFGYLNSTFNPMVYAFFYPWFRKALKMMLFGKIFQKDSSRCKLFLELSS
#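 Test system: RD-HGA16 (CHO) cells co-expressing Gα16 and hTAAR1 | Doses: Single dose, 3 µM | Schedule: 17-24 h seeding, 75 min 37 °C dye, 30 min RT | Evaluation: % activation from peak over basal fluorescence ratio, DMSO-to-PEA scaled | Technique: Kinetic Fluo-8 calcium fluorescence | Benchmarks: Low control DMSO, high control PEA (EC100)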
# GPR7 antag – GPR7 receptor antagonists, primary screen, cell-based, fluorescence, single concentration. Neuropeptides B/W receptor type 1 (Homo sapiens), P48145. inhibition, % at 4.4 µM. 290,000 tested, 1.1% active. GPR7-expressing cells, fluorescence antagonist assay; in the data active = inhibition above about 16%, passing the limit was not always enough;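 also: cells stimulated with the agonist NPW; 0% = agonist with vehicle and 100% = vehicle without agonist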
# Target sequence (P48145 whole entry, looked up): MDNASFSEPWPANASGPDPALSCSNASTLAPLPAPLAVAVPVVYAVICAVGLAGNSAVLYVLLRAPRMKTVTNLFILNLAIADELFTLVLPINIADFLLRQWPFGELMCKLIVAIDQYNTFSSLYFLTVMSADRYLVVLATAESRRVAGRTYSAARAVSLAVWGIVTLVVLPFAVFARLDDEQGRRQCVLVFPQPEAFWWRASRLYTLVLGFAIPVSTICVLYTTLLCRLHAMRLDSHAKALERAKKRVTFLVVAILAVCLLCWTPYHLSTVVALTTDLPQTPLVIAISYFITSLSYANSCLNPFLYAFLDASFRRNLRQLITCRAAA
# TAAR1 antag – human TAAR1 antagonists, primary screen, Fluo-8 calcium fluorescence, CHO RD-HGA16 cells | 360,000 tested, 1.5% active | antagonist | inhibition, % at 3 µM | Trace amine-associated receptor 1 (Homo sapiens), Q96RJ0;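 active = inhibition above a per-plate cutoff, the mean inhibition of test compounds on that plate plus 3 SD, cut at about 49% in these data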;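 also: 0% = DMSO plus EC80 beta-PEA response and 100% = DMSO alone without agonist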
#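 Test system: RD-HGA16 CHO cells with stable hTAAR1 and Gα16 / Probe or stimulus: EC80 β-phenethylamine stimulus / Times: seeding 17-24 h prior, 75-min 37 °C, 30-min RT dye loading / Detection: Fluo-8 calcium-sensitive fluorescence / Read-out basis: % inhibition scaled between DMSO and EC80 PEA controls / Repeats: singlicate, one well per test compound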
# OX1R antag-2 – antagonists of human orexin 1 receptor (OX1R); OX1R-expressing cells, FRET antagonist read-out; 330,000 tested, 1.8% active; Orexin/Hypocretin receptor type 1 (Homo sapiens), O43613; inhibition, % at 6.6 µM; in the data active = inhibition mostly above about 38%, no sharp cut-off; inactive = mostly below about 40%;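 also: 0% = agonist challenge alone and 100% = reference antagonist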
# CHO parental Ca – ATP-evoked calcium signal inhibitors, parental CHO, primary screen, counter-screen for OX1R antagonist project, cell-based, fluorescence, Fluo-8 calcium dye. inhibition, % at 5.6 µM. 330,000 tested, 0.63% active. parental CHO-K1, ATP-induced calcium, Fluo-8 fluorescence. AID 463079, 2010;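 active = inhibition above that plate's mean sample inhibition plus 3 SD, cut at about 26% in these data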;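 also: 0% = ATP-challenged DMSO wells and 100% = DMSO wells without ATP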
#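 Material: Parental CHO cells | Reagent: ATP | Compound dosing: Single nominal dose of 5.6 µM per compound | Detection: Intracellular calcium via Fluo-8 no-wash fluorescent dye | Read-out: % inhibition of ATP-induced calcium mobilization | Benchmarks: Low control ATP plus DMSO, high control DMSO only | Replicates: Singlicate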
# * marks the source's active call; other numbers are inactive results; nt = no result given; ! = a repeat was not active. This is a sample that favours compounds with a hit; in the whole collection about 4.6% have one here.
SMILES,OX1R antag-1,TAAR1 ag,GPR7 antag,TAAR1 antag,OX1R antag-2,CHO parental Ca
O=S(=O)(c1cccc(C(F)(F)F)c1)N1CCN(CC(O)COCc2ccccc2)CC1 (centres undefined),-7,2,nt,13,2,-13
CCN(CC)S(=O)(=O)c1ccc(OC(C)C)c(NC(=O)c2c3c(nc4ccccc24)CCN(Cc2ccccc2)C3)c1,-10,11,-15,55*,18,-25
C=CCNC(=O)C1CC2Cn3c(nc4cc(C)c(C)cc43)C2N1C (centres undefined),-11,-2,nt,7,-1,-2
O=[N+]([O-])c1c(Nc2ccccn2)cc(Cl)c2nonc12,3,-2,-5,-3,45*,-2
CCCn1cnnc1CNC(=O)[C@@H](Cc1ccccc1)NC(=O)[C@H]1O[C@@H](n2ccc(=O)[nH]c2=O)[C@H](O)[C@@H]1O,nt,4,nt,-19,nt,nt
COc1ccc(Cn2nnnc2CN(Cc2cc3cccc(C)c3[nH]c2=O)C2CCCC2)cc1,-27,14,-11,49,33,-21
O=c1c2ccccc2nc(-c2ccco2)n1Cc1ccccc1,-18,16,-5,25,6,-18
CC(=O)C12CCCCC1CC1[C@@H]3CC(C)C4=CC(=O)CC[C@]4(C)C3CC[C@@]12C (some centres undefined),nt,4,7,-2,nt,nt
O=C1c2ccccc2-c2onc3ccc(Oc4ccccc4)c1c23,-9,43*,-5,67*,15,1
N#Cc1nc(Cc2ccccc2)oc1NCc1ccccc1Cl,22,0,10,34,32,36*
COc1ccc(/C=C2\Sc3ccc(C(=O)N4CCN(Cc5ccccc5)CC4)cc3N(C)C2=O)cc1OC,3,4,20,59*,17,-1
CC(C)C[C@H]1CN=C(Nc2ccccc2)N1CCc1cccc(F)c1,87*,nt,nt,nt,8,50*
CC(=O)c1c(O)cc2c3c1OC(C)(C)C1CCC(C)(CC31)O2 (centres undefined),nt,8,nt,52*,nt,nt
O=C(O)c1ccccc1C(=O)N1CCN(c2ncccn2)CC1,nt,10,11,-4,nt,nt
C=CCn1c(O)c(N=Nc2ccccc2O)c2ccccc21,77*,6,nt,5,6,67*
COc1cccc2c1C(=O)c1c(O)c3c(c(O)c1C2=O)C[C@@](O)(C(=O)CO)C[C@@H]3OC1CC(N)C(O)C(C)O1 (some centres undefined),nt,14,nt,26,nt,nt
S=c1[nH]nc(-c2ccncc2)n1/N=C/C(Cl)=C\c1ccccc1,-28,52*,6,-13,42*,-19
Cc1cc(OCC(=O)OCC(=O)NC2CCS(=O)(=O)C2)ccc1Cl (centres undefined),nt,2,nt,-1,nt,nt
CCOC(=O)C1=C(C)NC(C)=C(C(=O)OCC)C1C(=O)OCC(=O)Nc1ccc(NC(C)=O)cc1,nt,2,nt,8,nt,nt
CCOc1ccccc1NC(=O)c1ccc2[nH]c(C)c(C)c2c1,-16,-6,-18,1,73*,-22
O=C1c2ccccc2C(=O)c2c1ccc1c(=O)n(-c3ccccc3)[nH]c21,-18,-2,-6,2,23,-6
CCOC(=O)c1c(C)oc2ccc(O)c(CN(C)C)c12,-16,7,-2,4,9,-12
CCN1C(=O)C(=O)N(CC(=O)c2[nH]c(C)c(C(C)=O)c2C)C1=O,-12,2,nt,-10,13,-5
CC1CCN(C(=O)CN(c2ccccc2)S(=O)(=O)N(C)C)CC1,-31,6,21*,18,13,-24
O=C(Nc1ccccc1)c1ccc(CN2CCc3ccccc3C2)cc1,-17,0,0,16,18,-1
SMILES,OX1R antag-1,TAAR1 ag,GPR7 antag,TAAR1 antag,OX1R antag-2,CHO parental Ca
O=C(COC(=O)c1ccc[n+]([O-])c1)Nc1ccc([N+](=O)[O-])cc1C(F)(F)F,-12,8,nt,13,33*,-4
COC(=O)Cn1c(=NC(=O)c2cc(-c3cccs3)nc3ccccc23)sc2cc(S(N)(=O)=O)ccc21,20,4,13,30,12,36*
CN(CC(=O)NCCc1ccc(S(N)(=O)=O)cc1)S(=O)(=O)c1cccc2nsnc12,-19,5,18,-13,59*,9
CCCCNc1c(-c2cccc(-c3ccc(OC)cc3)c2)nc2cc(C)ccn12,39,8,nt,55*,29,65*
CC1CCC(C(C)C)C(OC(=O)Cn2c(-c3ccc(Br)cc3)[n+](C)c3ccccc32)C1 (centres undefined),8,7,74*,6,17,30*!
Cc1cc(NC(=O)C2C3C(=O)N(CCC(C)C)C(C(=O)NCc4ccccc4)C34C=CC2(C)O4)no1 (centres undefined),-2,9,-10,4,46*,2
Cc1cc(C)nc(SSc2nc(C)cc(C)n2)n1,2,46*,-1,26,8,-8
CC(C)(C)NC(=O)COC(=O)c1ccccc1NC(=O)c1ccco1,-17,2,0,7,6,-13
O=C(c1ccc(-c2ccc(Cl)cc2)o1)N1CCN(c2ccc([N+](=O)[O-])cc2Cl)CC1,6,6,-4,-6,17,37*
C=CCn1c(SCC(=O)c2cccs2)nc2sc(CC)cc2c1=O,51*,13,-7,37,34,56*
CNC(=O)CSc1nnc(-c2ccccc2F)n1CCc1ccccc1,-26,-2,-2,-14,3,-11
CCc1cccc(C)c1N=Cc1c(O)c2ccccc2oc1=O,-4,0,7,2,54*,-1
Cc1ccc(C2=CSC3=NCCN23)cc1,-2,-1,nt,-2,4,0
O=C(Nc1cccc2cccnc12)c1cccc2ccccc12,-27,3,5,-11,25,-20
C=CC[C@@H](CC(=O)N(CCO)Cc1ccccc1)C(=O)NC[C@@H](OC(=O)[C@@H](CC=C)Cc1ccc(F)cc1)c1ccccc1,39,13,nt,69*,7,-7
